Where a SMILES comes first, the peptide text is derived from it. [ ]: non-standard residue; d: D form. The star is where a group is joined. X2 = COC1=CC(=O)N(C(=O)[C@@H](O*)C(C)C)[C@H]1Cc1ccccc1; Dolaproine = CO[C@@H]([C@@H]1CCCN1)[C@@H](C)C(=O)O; NMe2Val = CC(C)[C@@H](C(=O)*)N(C)C; X1 = c1ccc(CC(N*)c2nccs2)cc1; NMeV = CN[C@H](C(=O)O)C(C)C
How the values were obtained:
[1] = test system: MCF7; assay: Inhibitory activity against growth of MCF-7 cell line; assay type: functional, cell-based; conditions: Homo sapiens
Outline: (§1)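 For MCF7 cells, cultured in supplemented RPMI 1640 (10% fetal calf serum, 10 mM HEPES, pH 7.4), exposure ran 168 h to nine serial dilutions in triplicate. Viability was read by microculture tetrazolium assay. IC50 is the concentration halving optical density relative to untreated controls; ratio is compound IC50 over parent dolastatin IC50.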

[2] = molecular target: Tubulin (Bos taurus, UniProt Q6B856+Q862L2+Q862F3); assay: In vitro inhibition of tubulin polymerization measured as turbidity formed by centrifugation; assay type: protein assay
Outline: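 Microtubule protein purified from bovine brain by assembly (37 °C)/disassembly (0 °C) cycles in MES buffer (pH 6.6) with glycerol and GTP; used at 2 mg/mL with 1 mM GTP. Compounds added in DMSO; assembly started by temperature jump from 4 to 37 °C and followed by turbidity at 350 nm. IC50 taken as concentration giving 50% inhibition of assembly rate.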

[3] = test system: MCF7; assay: Selectivity was evaluated [Selectivity = IC50 / IC50 of Dolastatin] against MCF-7 cell line; assay type: functional, Homo sapiens; outline: as §1
[4] = test system: L1210; assay: Inhibitory activity against growth of L1210 cell line; assay type: functional, cell-based; conditions: Mus musculus
Outline: (§2)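 L1210 murine leukemia cells in RPMI 1640 with 10% fetal calf serum, 2 mM glutamine, antibiotics and 10 mM HEPES (pH 7.4). Treatment lasted 48 h at nine serial dilutions in triplicate, with a microculture tetrazolium read-out. IC50 gives 50% optical density reduction versus untreated cells; ratio is compound IC50 divided by parent dolastatin IC50.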

[5] = test system: L1210; assay: Selectivity was evaluated [Selectivity = IC50 / IC50 of Dolastatin] against L1210 cell line; assay type: functional, Mus musculus; outline: as §2
[6] = test system: HT-29; assay: Inhibitory activity against growth of HT-29 cell line; assay type: functional, cell-based; conditions: Homo sapiens
Outline: (§3)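 HT-29 cells grown in RPMI 1640 with 10% fetal calf serum, 2 mM glutamine, antibiotics and 10 mM HEPES (pH 7.4). Exposed for 96 h to nine serial dilutions in triplicate; growth read by microculture tetrazolium assay. IC50 is the concentration lowering optical density 50% versus untreated controls; ratio is compound IC50 over parent dolastatin IC50.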

[7] = test system: HT-29; assay: Selectivity was evaluated [Selectivity = IC50 / IC50 of Dolastatin] against HT-29 cell line; assay type: functional, Homo sapiens; outline: as §3

Structure (SMILES) | IC50 [1] [nM] | IC50 [2] [nM] | Selectivity [3] | IC50 [4] [nM] | Selectivity [5] | IC50 [6] [nM] | Selectivity [7]
CC[C@H](C)[C@@H]([C@@H](CC(=O)N1CCC[C@H]1[C@H](OC)[C@@H](C)C(=O)N[C@@H](Cc1ccccc1)c1nccs1)OC)N(C)C(=O)[C@@H](NC(=O)[C@H](C(C)C)N(C)C)C(C)C [DOLASTATIN-10] | 0.03 | 2200 |  |  |  |  | 
CO[C@H]([C@@H](C)C(=O)NC(Cc1ccccc1)c1nccs1)[C@@H]1CCCN1C(=O)[C@@H]1CCCN1C(=O)[C@H](C(C)C)N(C)C(=O)[C@@H](NC(=O)[C@H](C(C)C)N(C)C)C(C)C (some centres undefined) (NMe2Val-V[NMeV]P[Dolaproine]-X1) | 2.48 | 13000 | 83 | 2.72 | 90 | 11.4 | 190
COC1=CC(=O)N(C(=O)[C@@H](OC(=O)[C@@H]2CCCN2C(=O)[C@@H]2CCCN2C(=O)[C@H](C(C)C)N(C)C(=O)[C@@H](NC(=O)[C@H](C(C)C)N(C)C)C(C)C)C(C)C)[C@H]1Cc1ccccc1 [DOLASTATIN 15] (NMe2Val-V[NMeV]PP-X2) | 0.04 | 17000 |  | 0.13 |  | 0.29 | 
CC[C@H](C)[C@@H]([C@@H](CC(=O)N1CCC[C@H]1C(=O)O[C@H](C(=O)N1C(=O)C=C(OC)[C@@H]1Cc1ccccc1)C(C)C)OC)N(C)C(=O)[C@@H](NC(=O)[C@H](C(C)C)N(C)C)C(C)C | 0.19 | 3600 | 5 | 1.58 | 12 | 396 | 1365
CC[C@]1(O)C[C@H]2CN(CCc3c([nH]c4ccccc34)[C@@](C(=O)OC)(c3cc4c(cc3OC)N(C=O)[C@H]3[C@@](O)(C(=O)OC)[C@H](OC(C)=O)[C@]5(CC)C=CCN6CC[C@]43[C@@H]65)C2)C1 [VINCRISTINE] | 0.84 | 1800 |  | 0.73 |  | 2.06 | 
